Source: PubChem (Sanford-Burnham Center for Chemical Genomics)
LMPTP block: LMPTP (human) inhibition; P24666; recombinant LMPTP-A, OMFP fluorogenic substrate, fluorescence intensity; inhibition, % at 20 µM; 360,000 tested, 0.22% active; AID 651560;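 active = compounds that cut the enzyme signal by at least half of the control window in the single-dose screen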
Target sequence (P24666 whole entry, looked up): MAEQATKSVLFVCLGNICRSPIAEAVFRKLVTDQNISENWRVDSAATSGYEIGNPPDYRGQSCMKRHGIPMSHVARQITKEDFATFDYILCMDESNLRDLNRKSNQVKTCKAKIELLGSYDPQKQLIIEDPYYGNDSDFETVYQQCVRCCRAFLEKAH
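Assay system: LMPTP-A enzyme. Input: 0.625 nM LMPTP-A final. Probe or stimulus: 400 µM OMFP. Compound dosing: single 20 µM dose. Schedule: 50 min dark incubation at room temperature. Detection: fluorescence intensity of OMFP turnover product. Read-out: percent inhibition versus substrate-only and uninhibited controls. Benchmarks: no-enzyme low control, uninhibited high control.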
STEP block: STEP (human) phosphatase inhibition. P54829. recombinant STEP, OMFP fluorogenic substrate, fluorescence. inhibition, % at 20 µM. 360,000 tested, 0.25% active. AID 588621;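 active = inhibition at 20 µM, scaled per plate between control wells, above about 37%, limit read from the data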
Target sequence (P54829 whole entry, looked up): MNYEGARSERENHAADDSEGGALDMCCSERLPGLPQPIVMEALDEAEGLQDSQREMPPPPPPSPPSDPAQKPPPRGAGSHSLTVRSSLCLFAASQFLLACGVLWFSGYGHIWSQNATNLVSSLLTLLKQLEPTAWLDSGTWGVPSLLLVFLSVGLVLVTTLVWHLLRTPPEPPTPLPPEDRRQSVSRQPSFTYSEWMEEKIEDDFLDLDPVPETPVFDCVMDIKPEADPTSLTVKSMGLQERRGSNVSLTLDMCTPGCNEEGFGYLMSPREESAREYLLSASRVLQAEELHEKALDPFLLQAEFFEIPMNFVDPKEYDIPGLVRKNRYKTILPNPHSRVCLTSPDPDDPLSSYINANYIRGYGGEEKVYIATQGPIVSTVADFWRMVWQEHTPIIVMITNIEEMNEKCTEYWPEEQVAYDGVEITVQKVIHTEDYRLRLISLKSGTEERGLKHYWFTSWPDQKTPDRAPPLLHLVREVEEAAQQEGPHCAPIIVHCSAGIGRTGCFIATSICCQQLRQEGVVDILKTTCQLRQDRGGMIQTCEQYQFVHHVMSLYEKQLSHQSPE
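System: isolated STEP enzyme; schedule: 20 min enzyme reaction at room temperature, protected from light; medium: Bis-Tris buffer pH 6.0, 2.5 mM DTT, 0.005% Tween 20; signal: fluorescence, 480/540 nm; dosing: single compound dose of 20 µM, 1% DMSO final; also added: OMFP substrate, 25 µM final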
Scp1 inh: inhibitors of human Scp-1 phosphatase; AID 493091; Recombinant Scp1, phosphopeptide, malachite green phosphate absorbance; inhibition, % at 20 µM; 340,000 tested, 0.88% active; Q9GZU7;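 active = inhibition above about 50% at 20 µM, limit read from the data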
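Test system: SCP-1 phosphatase catalytic domain, residues 76-261; measured by: colorimetric phosphate reagent with accelerator and stabiliser, absorbance at 630 nm; timing: enzyme reaction 45 min at room temperature, colour 5 min, stabilisation 30 min; also added: Phosphorylated 17-residue peptide substrate; compound dosing: one concentration, 20 µM, with 1.0% DMSO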
DNMT1 inh: blocks human DNA methyltransferase DNMT1; P26358; DNMT1 molecular beacon, Hinp1I cleavage, fluorescence; inhibition (reported as % activation of signal), % at 10 µM; 360,000 tested, 0.83% active; in the data active = inhibition above about 50%
SUMO1-SIM PPI: alters human SUMO1 binding to SIM partners; 360,000 tested, 0.33% active; SUMO1 binding to a labelled peptide, TR-FRET, 1 h; P63165; inhibition, % at 20 µM; AID 602429; in the data active = inhibition above about 37%
Scp-1 conf: confirmation of human Scp-1 phosphatase inhibitors; AID 540281; 2,500 tested, 61% active; shares compounds with Scp1 inh; recombinant SCP-1 catalytic domain, phosphate release, malachite green absorbance; inhibition, % at 20 µM
MG interference: interferes with malachite green readout, flagging false Scp-1 hits; 2,500 tested, under 10 active; shares compounds with Scp1 inh; Colorimetric interference counterscreen, malachite green absorbance 630 nm; apparent inhibition (interference), % at 20 µM;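 note: compounds added after enzyme reaction finished so only phosphate colour detection is probed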
Scp-1 Tm shift: Scp-1 (human) binding by thermal shift; shares compounds with Scp1 inh; Recombinant SCP1, Sypro Orange thermal shift Tm; thermal shift relative to vanadate control, % at 40 µM; 1,500 tested, 25% active; AID 540329;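 active = substances whose mean melting-temperature shift, as a percentage of the reference inhibitor's shift, reaches about 5.3%, limit read from the data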
A number is an active result; i = inactive; nt = no result shown. Compounds with a hit are over-represented: about 1.7% of the library has one in this group of screens.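 Rule for the calls, unless noted: active = inhibition of at least 30% at 20 µM; inactive = the rest.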

SMILES | LMPTP block | STEP block | Scp1 inh | DNMT1 inh | SUMO1-SIM PPI | Scp-1 conf | MG interference | Scp-1 Tm shift
O=C(Nc1cccc(Cl)c1)c1cccc(N2C(=O)C3CC=CCC3C2=O)c1 (centres undefined) | i | i | 52 | i | i | i | i | nt
Cc1nc(N2CCOCC2)c2c(C)c(C(=O)Nc3ccccc3Cl)sc2n1 | i | i | 51 | i | i | i | i | nt
O=C(NNC(=O)c1ccc(Cl)cc1Cl)c1ccc2ccccc2c1 | i | i | i | i | i | i | i | nt
COc1ccc(S(=O)(=O)N(C)C[C@H]2Oc3c(NC(=O)Nc4c(C)noc4C)cccc3C(=O)N([C@@H](C)CO)C[C@H]2C)cc1 | i | i | 56.2 | i | i | i | i | nt
O=S(=O)([O-])CCC[n+]1ccc(Oc2ccccc2)cc1 | i | i | 95.4 | i | i | 93.5 | i | i
CCN(CC)CCNC(C(=O)Nc1cc(C(F)(F)F)ccc1Cl)c1ccccc1 (centres undefined) | i | i | 91 | i | i | 91 | i | i
COc1cccc2cc(C(=O)CS(=O)(=O)c3ccc(C)cc3)c(=O)oc12 | i | i | 66 | i | i | i | i | nt
COc1cc(OC)c2ccc(=O)oc2c1C(CC(=O)N1CCCC(C)C1)c1ccc2c(c1)OCO2 (centres undefined) | i | i | 56 | i | i | 54 | i | i
C=CCOc1cccc(C(=O)N2CCCC(CNS(=O)(=O)c3cccs3)C2)c1 (centres undefined) | i | i | i | i | i | nt | nt | nt
COc1ccc(OC)c(NC(=O)CSc2sc3c(O)cc(=O)[nH]c3c2C#N)c1 | i | i | 70 | i | i | 55 | i | 11
CCCCNC(=O)C1(C)CCN1C(=O)c1cncc(Br)c1 (centres undefined) | i | i | nt | i | i | nt | nt | nt
O=C(Nc1ccc(O)c(-c2nc3ccccc3s2)c1)c1cc(=O)c2ccccc2o1 | 52 | i | 80 | i | i | 68 | i | i
CCCCn1nnc(NC(=O)Cc2ccc(Cl)cc2)n1 | i | i | i | i | i | nt | nt | nt
CCS(=O)(=O)c1ccc(C=NNc2nc3ccccc3o2)cc1 | i | i | i | i | i | nt | nt | nt
NC(=O)c1ccsc1NC(=O)COC(=O)/C=C/c1ccc([N+](=O)[O-])cc1 | 64.0 | i | 70.7 | i | i | 58.8 | i | i
O=C(O)c1ccc2c(=O)n(-c3ccccc3)c(=S)[nH]c2c1 | i | i | 79 | i | i | i | i | nt
S=C(Nc1ccccc1Cl)NC1CCCCCC1 | i | i | i | i | i | nt | nt | nt
Cc1ccc(NC(=O)c2cc(-c3ccc(C)o3)nc3ccccc23)cc1 | i | i | i | i | i | nt | nt | nt
O=C(NNC(=O)c1ccccc1Cl)c1cccs1 | i | i | 76 | i | i | i | i | nt
O=C1C=CC(=Nc2cccc3c2C(=O)c2ccccc2-3)O1 | i | i | 61 | i | i | i | i | nt
COc1ccc(/C=C2\SC(=S)N(CCC(=O)Nc3ccccc3C(=O)O)C2=O)cc1 | i | i | i | i | i | nt | nt | nt
Cc1cccnc1NC(=O)CSc1ccc2c(c1)OCCO2 | i | i | i | i | i | nt | nt | nt
O=C(CCN1C(=O)c2ccccc2C1=O)Nc1ccc(-c2nc3ccccc3o2)cc1 | i | i | i | i | i | nt | nt | nt
CCCn1nnnc1SCC(=O)NC1CCCC1 | i | i | i | i | i | nt | nt | nt
COc1ccc(OC)c(CN2CCN(C(=O)c3ccc(S(=O)(=O)Nc4ccccc4F)cc3)CC2)c1 | i | i | i | i | i | nt | nt | nt
SMILES | LMPTP block | STEP block | Scp1 inh | DNMT1 inh | SUMO1-SIM PPI | Scp-1 conf | MG interference | Scp-1 Tm shift
CN1/C(=C/c2cccc[n+]2CCO)Sc2ccccc21 | i | i | 103.0 | i | i | i | i | nt
COc1ccc(C(CNC(=O)c2cccc(S(=O)(=O)NCc3ccccc3)c2)N(C)C)cc1 (centres undefined) | i | i | i | i | i | nt | nt | nt
Cc1ccc(C2/C(=C(/O)c3ccccc3)C(=O)C(=O)N2CCN2CCOCC2)o1 (centres undefined) | i | i | i | i | i | nt | nt | nt
Cc1nn(CCc2nn[nH]n2)c2nc(-c3ccc(Br)cc3)cc(C(F)(F)F)c12 | i | i | 53.4 | i | i | i | i | nt
CNc1cncc(-c2ccc(OC)c(OC)c2)n1 | i | i | nt | i | i | nt | nt | nt
Cc1ccc(C)c(NC(=O)C2CCCN2S(=O)(=O)c2ccc3c(c2)n(C)c(=O)c(=O)n3C)c1 (centres undefined) | i | i | i | i | i | i | i | nt
CN(C)c1ccc(/C=C2\C(=N)N3N=C(CC(=O)N4CCCC4)SC3=NC2=O)cc1Br | i | i | 57.5 | i | i | i | i | nt
O=C(Nc1nc2ccccc2s1)C1CCN(S(=O)(=O)c2cc([N+](=O)[O-])ccc2Cl)CC1 | i | i | 68 | i | i | 64 | i | 11
COc1ccc(-n2c(C)c3c(OC)cccc(=O)c3c2C)cc1 | i | i | i | i | i | nt | nt | nt
O=C(N/N=C/C=C\c1ccco1)c1ccccn1 | i | i | 52 | i | i | 39 | i | i
Cc1nc2cc(NC(=O)N3CCN(c4ccccn4)CC3)ccc2o1 | i | i | i | i | i | nt | nt | nt
COc1ccc(NC(=O)CN(C)C(=O)c2cn(-c3ccccc3)nc2-c2ccc(Cl)cc2)cc1 | i | i | i | i | i | nt | nt | nt
O=S(=O)(CCN1CCCCC1)Oc1ccc(Cl)cc1Cl | i | i | i | i | i | nt | nt | nt
O=C(CSc1ncccc1-c1nc2ccccc2[nH]1)NCc1ccco1 | i | i | 56 | i | i | 66 | i | 6.5
O=C(c1cc(-c2ccncc2)nc2ccccc12)N1CCCC(C(F)(F)F)C1 (centres undefined) | i | i | nt | i | i | nt | nt | nt
CCc1noc(C)c1C(=O)Nc1cc(C(F)(F)F)ccc1-n1cncn1 | i | i | 65 | i | i | i | i | nt
COC(=O)c1ccc(-c2c(-c3ccccc3)ncc3cc(F)ccc23)cc1 | i | i | 53 | i | i | i | i | nt
O=C(Oc1ccc(/C=N/NC(=O)c2ccccc2O)cc1)c1ccccc1 | i | i | 82 | i | i | 70 | i | i
COc1ccc(Cl)cc1NC(=O)CN1C(=O)C(=O)N(C2CCCC2)C1=O | i | i | nt | i | i | nt | nt | nt
CC[n+]1ccc(C[n+]2ccccc2)c2ccccc21 | i | i | 97 | i | i | 86 | i | i
Cn1ncc(C#N)c1/N=C/N(Cc1ccccc1)Cc1ccccc1 | i | i | 72.8 | i | i | i | i | nt
N#Cc1nc(-c2ccco2)oc1N1CCC(Cc2ccccc2)CC1 | i | i | i | i | i | nt | nt | nt
